The entries come from a sample that favours hits as a whole.
IDH1 mut inh: IDH1 R132H (human) inhibition; O75874; IDH1 R132H reductase, diaphorase/resazurin fluorescence, 60 min; inhibition, % at 10 µM; 0.18% of 70,000 active; in the data active means inhibition above about 34%; inconclusive means no clear call, values can overlap the other calls; inactive means below about 11%;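 further: 0% = DMSO and 100% = no enzyme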
KDM4C inh: blocks human GASC-1 (KDM4C) demethylase activity; AID 720574; Q9H3R0; inhibition, % at 12.5 µM; GST-KDM4C 2-372, H3K9me3 peptide, LANCE TR-FRET; 0.15% of 96,000 active;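 active means mean replicate inhibition above about 25%, with at least 55% of replicates also reaching it, limit read from the data, passing the limit was not always enough; inconclusive means only one of those two conditions met; inactive means neither condition met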
Target sequence (Q9H3R0 2-372 limits assumed): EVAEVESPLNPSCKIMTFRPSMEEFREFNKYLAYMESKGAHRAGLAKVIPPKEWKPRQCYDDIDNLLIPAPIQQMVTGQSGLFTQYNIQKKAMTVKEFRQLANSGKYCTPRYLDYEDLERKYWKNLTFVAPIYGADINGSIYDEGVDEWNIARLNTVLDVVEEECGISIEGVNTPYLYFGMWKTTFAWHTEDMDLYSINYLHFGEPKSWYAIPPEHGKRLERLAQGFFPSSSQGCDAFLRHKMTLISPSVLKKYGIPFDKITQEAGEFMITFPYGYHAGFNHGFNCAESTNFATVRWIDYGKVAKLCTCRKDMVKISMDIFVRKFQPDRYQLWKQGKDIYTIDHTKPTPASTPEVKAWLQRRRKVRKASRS
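System – N-terminal GST-fused human GASC-1 (KDM4C) fragment, residues 2-372 · Input – enzyme final amount 10 nM · Technique – LANCE TR-FRET, Eu antibody, ULight-streptavidin, EDTA, ex 340 nm, em 618/671 nm · Medium – HEPES buffer, pH 7.5, plus ascorbate · Incubation – enzyme reaction 30 min, then detection 60 min, both room temperature · Reagent – H3K9me3 peptide with Fe(II)/2OG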
T cruzi growth-1: inhibitors of T. cruzi proliferation; T. cruzi beta-gal in NIH3T3, GalScreen luminescence, 90 h; inhibition, % at 8.34 µM; 5.9% of 77,000 active;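 active means mean inhibition above about 93%, with at least 55% of replicates each passing it, limit read from the data, passing the limit was not always enough; inconclusive means only one of those two conditions holds; inactive means neither condition holds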
T cruzi growth-2: blocks T. cruzi growth in NIH3T3 host cells; 72% of 5,600 active; inhibition, % at 8.35 µM; shares compounds with T cruzi growth-1; T. cruzi beta-gal in NIH3T3, GalScreen luminescence, 90 h;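 active means mean replicate inhibition above about 95% and at least 55% of replicates individually reaching it, limit read from the data; inconclusive means only one of the two criteria is met; inactive means neither criterion is met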
T cruzi growth-3: inhibitors of T. cruzi proliferation; T. cruzi beta-gal in NIH3T3, GalScreen luminescence, 90 h; shares compounds with T cruzi growth-1; inhibition, % at 2.09 µM; 21% of 5,600 active; AID 651740;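 active means mean inhibition above about 95%, with at least 55% of replicates also reaching it, limit read from the data; inconclusive means meets just one of the two conditions; inactive means meets neither condition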;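 further: plate controls were neutral control median for no effect and positive control median for full effect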
NIH3T3 tox: cytotoxicity in mouse NIH/3T3 fibroblasts. shares compounds with T cruzi growth-1. NIH/3T3 viability, CellTiter-Glo ATP luminescence, 90 h. cytotoxicity (signal decrease), % at 8.35 µM. 14% of 5,600 active;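 active means mean signal decrease across replicates above about 35% based on untreated-well scatter, with enough replicates individually passing, limit read from the data; inconclusive means no rule stated though some were filed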;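 further: 0% = median of neutral control wells and 100% = median of positive control wells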
3T3 cytotox 2: NIH/3T3 (mouse) viability loss; shares compounds with T cruzi growth-1; NIH/3T3 viability, CellTiter-Glo ATP luminescence, 90 h; inhibition, % at 24.9 µM; 56% of 5,600 active;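 active means mean loss of cell viability signal at or above a set limit, and enough replicates individually reaching it; inconclusive means meets only the mean limit or only the replicate share; inactive means meets neither condition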;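 further: 0% = median of neutral control wells and 100% = median of positive control wells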
Numbers without * were called inactive; ! = not confirmed by another sample.

What do the screens show for `C[C@@H]1CN([C@H](C)CO)C(=O)c2cc(NC(=O)Nc3ccc(C(F)(F)F)cc3)ccc2O[C@@H](C)CCCCO[C@@H]1CN(C)CC1CCCCC1`?
IDH1 mut inh: -3; KDM4C inh: -4; T cruzi growth-1: inconclusive; T cruzi growth-2: inconclusive; T cruzi growth-3: 112*; NIH3T3 tox: 118*; 3T3 cytotox 2: 105*

Results for C[C@@H]1CCCCO[C@H](CN(C)Cc2ccc(C(=O)O)cc2)[C@@H](C)CN([C@@H](C)CO)C(=O)c2cc(NS(C)(=O)=O)ccc2O1 ?
IDH1 mut inh: 3; KDM4C inh: 0; T cruzi growth-1: 47

Results for COc1ccc(C#Cc2ccc3c(c2)O[C@H](CN(C)C(=O)NC2CCCCC2)[C@H](C)CN([C@@H](C)CO)S3(=O)=O)cc1 ?
IDH1 mut inh: 0; KDM4C inh: -3; T cruzi growth-1: inconclusive; T cruzi growth-2: 102*; T cruzi growth-3: 86; NIH3T3 tox: -36; 3T3 cytotox 2: -30

What do the screens show for `O=C(C[C@@H]1C=C[C@@H](NC(=O)c2ccncc2)[C@H](CO)O1)NCc1ccncn1`?
KDM4C inh: 0

Results for C[C@@H]1CN([C@@H](C)CO)S(=O)(=O)c2ccc(Br)cc2O[C@@H]1CN(C)S(=O)(=O)c1ccc(F)cc1 ?
IDH1 mut inh: 1; T cruzi growth-1: 34

How did COc1ccc(NC(=O)N2CCCCN3[C@H](C2)[C@@H](c2ccc(C#Cc4ccccn4)cc2)[C@@H]3CO)cc1 do in these assays?
KDM4C inh: -1; T cruzi growth-1: 103*; T cruzi growth-2: 103*; T cruzi growth-3: 94; NIH3T3 tox: 9; 3T3 cytotox 2: 38*

How did CNC(=O)C[C@H]1CC[C@H]2[C@@H](COc3ccc(NC(=O)c4ccccc4OC)cc3C(=O)N2C)O1 do in these assays?
KDM4C inh: 0; T cruzi growth-1: 4

Results for COc1ccccc1C#Cc1cnc2c(c1)C(=O)N([C@H](C)CO)C[C@@H](C)[C@H](CN(C)C(=O)CC1CC1)O2 ?
KDM4C inh: -1; T cruzi growth-1: 108*; T cruzi growth-2: 102*; T cruzi growth-3: 30; NIH3T3 tox: -3; 3T3 cytotox 2: 39*

What do the screens show for `COc1ccc(CN(C)C[C@H]2OCCCC[C@@H](C)Oc3ccc(NC(=O)Nc4ccc(OC)cc4)cc3C(=O)N([C@@H](C)CO)C[C@@H]2C)cc1`?
IDH1 mut inh: -2; T cruzi growth-1: 81

How did COc1cccc(S(=O)(=O)N(C)C[C@@H]2Oc3ncc(C#CCN(C)C)cc3C(=O)N([C@H](C)CO)C[C@H]2C)c1 do in these assays?
KDM4C inh: -1; T cruzi growth-1: 96*!; T cruzi growth-2: inconclusive; T cruzi growth-3: 84; NIH3T3 tox: 13; 3T3 cytotox 2: 17

Results for C[C@@H]1CN([C@H](C)CO)S(=O)(=O)c2ccc(C#CCC3CCCC3)cc2O[C@H]1CN(C)C ?
IDH1 mut inh: -1; KDM4C inh: -1; T cruzi growth-1: 41

How did COc1ccc(C#Cc2ccc([C@@H]3[C@H](CO)N4CCCCN(S(=O)(=O)c5ccccc5)C[C@@H]34)cc2)cc1 do in these assays?
KDM4C inh: -1; T cruzi growth-1: 102

What do the screens show for `CCS(=O)(=O)N1CCCCN2[C@H](C1)[C@@H](c1ccc(C#Cc3ccccn3)cc1)[C@@H]2CO`?
KDM4C inh: 0; T cruzi growth-1: 95

Results for COc1ccc(S(=O)(=O)N(C)C[C@H]2OCCCC[C@H](C)Oc3ccc(NC(=O)c4ccncc4)cc3C(=O)N([C@H](C)CO)C[C@H]2C)cc1 ?
IDH1 mut inh: 2; KDM4C inh: 1; T cruzi growth-1: 22

Results for C[C@@H]1CN([C@@H](C)CO)C(=O)c2cc(NC(=O)Cc3ccccc3)ccc2O[C@H]1CN(C)S(=O)(=O)c1cccs1 ?
IDH1 mut inh: -20; KDM4C inh: -1; T cruzi growth-1: -43

Assay outcomes (PubChem BioAssay)
